EWS-Fli inh – blocks EWS/Fli oncoprotein-driven transcription; inhibition, % at 12.6 µM; A673 NR0B1-luciferase reporter, viability-normalised; 350,000 compounds, 0.67% hits; AID 651661;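 active means mean inhibition of at least 50% after viability correction, with every replicate also passing that limit; inconclusive means mean reaches 50% but only one of two replicates passes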;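 further: firefly luciferase signal divided by Alamar Blue viability fluorescence both relative to DMSO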
PAX8 reporter – PAX8 transcriptional activity inhibition; AID 652154; RMG-I TPO-luciferase reporter, SteadyGlo, 24 h; 360,000 compounds, 1.2% hits; inhibition, % at 12.6 µM;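 active means mean replicate inhibition at least 60% with every replicate also reaching 60%; inconclusive means only one of the two criteria is met; inactive means mean below 60% and not all replicates reaching 60%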;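 further: luciferase light reporting Pax8 driven TPO promoter activity; plate controls were median of neutral control wells for no effect and mitoxantrone controls for full effect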
FN deposition inh – fibronectin deposition inhibition; inhibition, % at 12.6 µM; AID 743247; 350,000 compounds, 0.086% hits; AH1F fibroblasts, Alexa488-fibronectin deposition fluorescence, overnight;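 active means mean inhibition across replicates of 30% or more, regardless of how many single replicates reach that level; inconclusive means mean under 30% yet at least half of replicates reach 30%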;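 further: positive control wells lacked labelled fibronectin entirely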
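Assay system: AH1F fibroblasts assembling fluorescent fibronectin matrix; Amount: 10000 AH1F cells per well; Buffer or medium: DMEM, 2% serum; Probe or stimulus: Alexa488-fibronectin, 24 nM final in well; Doses: single compound dose, delivered by pin transfer; Incubation: 1 h adhesion, overnight exposure; Measured by: fluorescence 485/525 nm; Read-out: fibronectin deposition inhibition.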
PGC1a acetyl inh – modulators of PGC1a acetylation | U2OS PGC1a acetylation, AlphaScreen anti-acetyl-lysine; with virally co-expressed GCN5 acetyltransferase | inhibition, % at 15.6 µM | 350,000 compounds, 0.17% hits | AID 651687;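 active means every replicate shows inhibition of at least 40%; inconclusive means mean inhibition at least 40% but some replicate below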;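 further: 0% = neutral control wells and 100% = positive control wells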
Env fusion inh – blocks HIV Env-driven cell-cell fusion; HeLa-JRFL Env/CEM21 cell fusion, luciferase; inhibition, % at 12.3 µM; 360,000 compounds, 1.1% hits;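 active means mean replicate inhibition score of at least 50 and every replicate individually at or above 50; inconclusive means only one of the two criteria met; inactive means mean below 50 and not all replicates reaching 50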;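 further: 0% = plate neutral controls and 100% = maraviroc near 300 nM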
F508del corr – correctors of CFTR F508del function in bronchial epithelial cells. 350,000 compounds, 0.36% hits. CFBE cells, YFP halide quenching; stimulated with forskolin plus potentiator P3; % fluorescence drop versus neutral controls. activity (quench increase), % at 7.58 µM;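 active means mean added fluorescence quench of at least 8% versus neutral control, with both replicates also reaching 8%; inconclusive means only one of the mean or replicate conditions met; inactive means mean below 8% and not both replicates reaching 8%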;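 further: cells transiently co-express mutant CFTR-F508del with the halide-sensitive YFP; corrector assay measuring rescue of mutant channel to the surface after 24 h compound exposure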
Numbers without * were called inactive; ? = inconclusive; . = no result given; [ ] = remark or other dose. Only some compounds are listed: those with a hit (about 2.3% of all), similar ones and a draw of the others.

SMILES	EWS-Fli inh	PAX8 reporter	FN deposition inh	PGC1a acetyl inh	Env fusion inh	F508del corr
COc1cccc(NC(=O)N2C[C@H](O)COC[C@H]3O[C@@H](CC(=O)NCc4ccccc4F)CC[C@@H]32)c1	.	.	-1.5	-1.8	.	-0.2
Cn1nnnc1Sc1ncnc2scc(-c3ccccc3)c12	.	91.3*	12.5	-6.4	37.5	.
Cc1ccc(Cc2c(-c3cccc(Cl)c3)nc3ccc(C)cn23)cc1	-64.8	-156.2	-2.4	-13.0	61.8*	-1.8
Cc1cc2cc3c(cc2nc1SCC(=O)N1CCCC1)OCCO3	-0.5	-7.2	10.6	0.0	12.4	0.0
C[C@H]1CC=CC[C@H](c2ccccc2)NC(=O)[C@H](Cc2ccccc2)N(C)C(=O)c2ccccc2O1 (mixture of isomers)	.	.	-9.6	.	.	.
Cc1nn(Cc2ccc(Cl)c(Cl)c2)c(C)c1NC(=O)c1noc2c1CCCCC2	.	.	-18.9	-2.5	55.8*	.
CCOC(=O)c1sc(=S)n(C)c1NC(=O)c1ccccc1Cl	-2.3	75.9*	-2.3	.	.	-1.4
CCC(=O)Nc1ccc2c(c1)C(=O)N(C)C[C@H](OC)[C@@H](C)CN(C(=O)C1CC1)[C@H](C)CO2	-4.5	0.1	5.0	-2.0	.	-0.2
Cc1ccc2nc(NNC(=O)c3ccc4c(c3)OCCO4)sc2c1	-8.9	11.3	-2.4	-4.0	-4.4	0.7
COc1ccccc1/C=C/C1(C(=O)NC2CCCC2)CC(=O)N1c1ccc(F)cc1 (stereo not drawn)	.	.	.	0.3	131.3*	.
O=C(CN1CCN(c2cccc(Cl)c2)CC1)Nc1ccc([N+](=O)[O-])cc1C(=O)Nc1ccccc1F	13.0	27.0	-2.7	.	93.0*	-2.4
C[C@@H]1CCCCO[C@H](CN(C)C(=O)Nc2ccc3c(c2)OCO3)[C@H](C)CN([C@H](C)CO)C(=O)c2cc(NC(=O)CCCN(C)C)ccc2O1	-3.6	-3.2	.	1.8	0.6[16.7 µM]	-0.2
CCOC(=O)c1ccc(NC(=O)c2nc(S(=O)(=O)Cc3ccccc3)ncc2Cl)cc1	.	22.1	47.5*	-78.0	?	-2.5
C[C@H]1CN([C@@H](C)CO)S(=O)(=O)c2ccc(Br)cc2O[C@@H]1CN(C)C(=O)C1CCCCC1	1.8	.	-26.1	-3.8	54.3[16.7 µM]	0.6
C/C=C/c1ccc2c(c1)O[C@H](CN(C)Cc1ccccn1)[C@@H](C)CN([C@@H](C)CO)S2(=O)=O	5.2	17.7	.	4.7	-7.7[16.7 µM]	2.3
N#C[C@H]1[C@@H](c2ccccc2C2=CCCCC2)[C@H](CO)N1S(=O)(=O)c1ccccc1	6.5	-5.9	-3.5	10.3	.	2.3
COc1ccccc1-n1cc([C@@H]2C[C@H]3CN(c4ccccc4)C(=O)[C@]34CCCN24)cn1	-13.5	97.8*	-4.6	7.6	58.6*	-3.8
CCCNC(=O)C[C@H]1C[C@H]2c3cc(NC(=O)CN(C)C)ccc3O[C@H]2[C@H](CO)O1	1.6	2.5	-19.7	3.4	88.8*[16.7 µM]	0.3
COc1cc(C(CCN2CCCCC2)c2c(OC)cc(OC)c3c(-c4ccccc4)cc(=O)oc23)cc(OC)c1OC (stereo not drawn)	7.3	31.3	30.3*	-31.5	-26.5	0.3
Cc1ccc(-n2nc3c(N4CCC(C(=O)NCCc5cccs5)CC4)nnc(C)c3c2C)cc1	.	71.4*	14.5	.	11.8	4.3
CCOc1ccc(-c2cc(CCCC(=O)NCc3ccco3)no2)cc1	71.5*	-1.3	-0.3	9.5	25.5	-0.7
CC[C@]12c3[nH]c4ccccc4c3CCN1C(=O)C(CC(=O)NCc1ccc(OC)c(OC)c1)C[C@@H]2C(=O)N1CCN(C(=O)C2CC2)CC1 (stereo partly drawn)	-2.5	7.1	-3.3	2.5	60.8*	3.4
COc1ccc(S(=O)(=O)NCc2ccccn2)cc1NC(=O)c1ccccc1C	60.4*	14.6	-8.2	-7.7	15.6	3.7
COC(=O)C1CCC(=O)N1C(c1ccc(OC)cc1)c1cc(OC)c(OC)c(OC)c1 (stereo not drawn)	40.4	75.5*	-25.6	-0.6	20.0	3.5
COC(=O)[C@]12CCCCC=C1N(CCC1=CCCCC1)C(=O)[C@H](CC(=O)NCc1ccc(OC)c(OC)c1)C2	-1.3	9.9	5.9	.	80.3*	-3.9
SMILES	EWS-Fli inh	PAX8 reporter	FN deposition inh	PGC1a acetyl inh	Env fusion inh	F508del corr
CCOC(=O)C(C)Oc1ccc(OCc2ccccc2)cc1 (stereo not drawn)	8.2	-3.3	.	.	8.6	-1.4
CC1OC(CC(=O)O)CC2=C1C(=O)c1c(O)cccc1C2=O (stereo not drawn)	31.6	130.3*	59.2*	74.8*	76.2*	-3.5
C[C@H]1CN([C@@H](C)CO)C(=O)c2cccc(NC(=O)Nc3ccc4c(c3)OCO4)c2O[C@@H]1CN(C)Cc1ccc(C(=O)Nc2ccccc2N)cc1	-4.8	12.5	-4.7	-5.0	.	-0.5
O=[N+]([O-])c1cnc2ccccc2c1	0.3	15.8	5.2	.	20.7	3.8
Cc1cccc(C(=O)OCC(=O)NCc2ccco2)c1	-1.5	6.7	3.7	3.1	65.9*	-2.2
Cc1ccc(NC(=O)COC(=O)CNC(=O)c2cccs2)cc1S(=O)(=O)N1CCOCC1	-3.4	8.3	-5.5	1.9	4.2	-0.7
C=C1CCC(O)C2(C)CCC3C(C)C(=O)OC3C12O (stereo not drawn)	3.7	-0.4	1.3	0.9	-0.3	-0.3
CSc1ccc(S(=O)(=O)N2c3ccccc3CC2C)cc1 (stereo not drawn)	51.0*	43.8	11.6	-20.1	28.8	?
O=C(C[C@H]1C=C[C@@H](NC(=O)Nc2ccccc2F)[C@H](CO)O1)NCc1ccc(-c2ccccc2)cc1	0.8	-24.6	0.1	1.0	56.6*[16.7 µM]	-2.7
COC(=O)C[C@@H]1CC[C@@H]2[C@H](COC[C@@H](O)CN2S(=O)(=O)c2ccccc2C)O1	-4.2	0.3	0.1	-2.3	.	-1.6
Cn1nnnc1Sc1ncnc2scc(-c3cccc4ccccc34)c12	1.5	40.1	14.0	20.1	42.1	-7.5
CCc1nc2ccc(C(=O)N3CCN(C(=O)c4ccco4)CC3)cn2c1N(CC)CCOC	-2.3	4.0	0.6	4.4	-23.1	1.3
C[C@@H]1CN([C@H](C)CO)S(=O)(=O)c2ccc(C#Cc3ccncc3)cc2O[C@@H]1CN(C)C(=O)C1CCCCC1	-1.2	45.6	.	23.4	8.1[16.7 µM]	1.9
O=S(=O)(c1ccc2[nH]ccc2c1)N1CCCCCC1	2.3	8.2	3.7	68.0*	-7.2	-3.6
COc1ccc(C(=O)C(C)N(C(=O)c2ccc(Cl)cc2Cl)N2C(=O)C3C4C=CC(C4)C3C2=O)cc1 (stereo not drawn)	.	.	.	8.4	123.2*	.
C[C@@H]1CN([C@H](C)CO)S(=O)(=O)c2ccc(C#CCN(C)C)cc2O[C@H]1CN(C)Cc1ccc2c(c1)OCO2	13.4	.	-16.3	-28.8	-3.3[16.7 µM]	1.7
C/C(CC(=O)NCc1ccco1)=N\NC(=O)COc1ccc(C)cc1	3.8	64.7*	-7.5	.	.	-0.1
COc1c(Cl)cnn(-c2ccccc2)c1=O	.	6.7	-2.6	1.1	26.4	.

Compound activity from PubChem BioAssay.
